Measured values: ChEMBL document CHEMBL1125911, “Synthesis and biological activity of new HMG-CoA reductase inhibitors. 3. Lactones of 6-phenoxy-3,5-dihydroxyhexanoic acids” (J Med Chem, 1991)
One block for each molecule: values may come before it.

How the values were obtained:
Rattus norvegicus [1] = assay: In vivo inhibition of hepatic cholesterol de novo synthesis in rat after oral administration of 5 mg/kg dose; type: functional
Oryctolagus cuniculus [2] = assay: Tested in vivo for hypocholesterolemic activity by measuring its ability to decrease serum total cholesterol, after oral administration of 50 mg/kg body wt. per day in normolipidemic NZW rabbits; type: functional
In short: (§1)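 NZW rabbits (n = 5 or 6) dosed orally daily for 10 days. Serum total cholesterol reported as % change versus control. For 20 mg/kg, that dose was given on days 11-20 after 10 mg/kg, with the value read on day 20. Error given as SEM.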

Rattus norvegicus [3] = species on record: Rattus norvegicus; assay: Potency relative to mevinolin was determined with respect to IC50. […]; type: functional
Rattus norvegicus [4] = assay: Compound was tested for effect on serum LDL after oral administration of 100 mg/kg in male rats; type: functional
In short: (§2)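 Male HOE:WISKf (SPF 71) rats, initial body weight over 180 g, n = 10 per group, dosed once daily in the morning by gavage in polyethylene glycol 400 for 7 days; controls received vehicle. Fasted after last dose, bled retroorbitally 24 h later under mild ether. Liver and body weight recorded. Pooled group serum was ultracentrifuged into VLDL (<1.006), LDL (1.006-1.04) and HDL (1.04-1.21). Values are % change versus control.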

Rattus norvegicus [5] = assay: Compound was tested for effect on serum VLDL after oral administration of 100 mg/kg in male rats; type: functional; in short: as §2
Rattus norvegicus [6] = assay: Compound was tested for effect on serum HDL after oral administration of 100 mg/kg in male rats; type: functional; in short: as §2
Rattus norvegicus [7] = assay: Compound was tested for effect on liver weight after oral administration of 100 mg/kg in male rats.; type: functional; in short: as §2
Rattus norvegicus [8] = assay: Compound was tested for effect on body weight after oral administration of 100 mg/kg in male rats.; type: functional; in short: as §2
Rattus norvegicus [9] = assay: Compound was tested for effect on liver weight after oral administration of 30 mg/kg in male rats.; type: functional; in short: as §2
Rattus norvegicus [10] = assay: Compound was tested for effect on body weight after oral administration of 30 mg/kg in male rats.; type: functional; in short: as §2
Rattus norvegicus [11] = assay: Compound was tested for effect on serum HDL after oral administration of 30 mg/kg in male rats; type: functional; in short: as §2
Sus scrofa [12] = species on record: Sus scrofa; assay: Compound was tested for inhibition of Cu2+ catalyzed LDL oxidation and the potency relative to terbufucine was determined; type: functional
In short: (§3)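 Porcine plasma LDL isolated by sequential ultracentrifugation (density 1.019-1.063 g/mL), dialysed against PBS pH 7.4, then diluted to 0.1 mg/mL protein. Preincubated 1 h at 37 °C under N2 with compound in ethanol. Oxidised with 5 μM Cu2+ for 2 h at 37 °C in air. Fluorescence read at ex 365/em 430 nm.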

Rattus norvegicus [13] = assay: Compound was tested for effect on serum LDL after oral administration of 30 mg/kg in male rats; type: functional; in short: as §2
Sus scrofa [14] = species on record: Sus scrofa; assay: In vitro inhibition of Cu2+ catalyzed LDL oxidation; type: functional; in short: as §3
Rattus norvegicus [15] = assay: Compound was tested for effect on serum VLDL after oral administration of 30 mg/kg in male rats; type: functional; in short: as §2
[16] = target: T1, 3-hydroxy-3-methylglutaryl-coenzyme A reductase (Rattus norvegicus, UniProt P51639); assay: In vitro inhibition of solubilized HMG-CoA reductase in rat liver.
T1 sequence (P51639 whole entry): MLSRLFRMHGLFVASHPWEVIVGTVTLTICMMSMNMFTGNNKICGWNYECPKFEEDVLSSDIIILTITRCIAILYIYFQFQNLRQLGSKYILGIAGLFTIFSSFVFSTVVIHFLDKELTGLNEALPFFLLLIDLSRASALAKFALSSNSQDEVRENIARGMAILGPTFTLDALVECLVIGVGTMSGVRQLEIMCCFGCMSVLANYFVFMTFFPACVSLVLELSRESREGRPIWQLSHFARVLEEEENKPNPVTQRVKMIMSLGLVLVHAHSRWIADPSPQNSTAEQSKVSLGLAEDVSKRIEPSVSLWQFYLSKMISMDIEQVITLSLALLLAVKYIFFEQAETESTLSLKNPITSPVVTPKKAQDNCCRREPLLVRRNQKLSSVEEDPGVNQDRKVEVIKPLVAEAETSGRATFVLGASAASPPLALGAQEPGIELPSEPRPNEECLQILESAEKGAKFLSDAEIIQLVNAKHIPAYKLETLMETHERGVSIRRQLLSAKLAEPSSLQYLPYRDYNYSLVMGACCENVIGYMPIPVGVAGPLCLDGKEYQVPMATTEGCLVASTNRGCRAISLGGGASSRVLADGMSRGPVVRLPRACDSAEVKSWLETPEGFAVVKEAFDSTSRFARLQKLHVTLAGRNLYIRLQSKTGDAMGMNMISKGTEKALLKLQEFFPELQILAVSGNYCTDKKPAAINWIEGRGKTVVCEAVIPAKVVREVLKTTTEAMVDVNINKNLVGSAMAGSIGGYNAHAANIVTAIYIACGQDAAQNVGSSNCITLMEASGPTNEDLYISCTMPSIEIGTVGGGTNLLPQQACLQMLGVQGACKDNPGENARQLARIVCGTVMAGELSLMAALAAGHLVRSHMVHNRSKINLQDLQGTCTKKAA

Oryctolagus cuniculus [17] = assay: Tested in vivo for hypocholesterolemic activity by measuring its ability to decrease serum total cholesterol, after oral administration of 10 mg/kg body wt. per day in normolipidemic NZW rabbits; type: functional; in short: as §1
[18] = target: T2, 3-hydroxy-3-methylglutaryl-coenzyme A reductase (Homo sapiens, UniProt P04035); assay: Inhibition of the incorporation of sodium [14C]acetate into cholesterol in HEP G2 cells.; type: functional, cell-based, HepG2
T2 sequence (P04035 whole entry): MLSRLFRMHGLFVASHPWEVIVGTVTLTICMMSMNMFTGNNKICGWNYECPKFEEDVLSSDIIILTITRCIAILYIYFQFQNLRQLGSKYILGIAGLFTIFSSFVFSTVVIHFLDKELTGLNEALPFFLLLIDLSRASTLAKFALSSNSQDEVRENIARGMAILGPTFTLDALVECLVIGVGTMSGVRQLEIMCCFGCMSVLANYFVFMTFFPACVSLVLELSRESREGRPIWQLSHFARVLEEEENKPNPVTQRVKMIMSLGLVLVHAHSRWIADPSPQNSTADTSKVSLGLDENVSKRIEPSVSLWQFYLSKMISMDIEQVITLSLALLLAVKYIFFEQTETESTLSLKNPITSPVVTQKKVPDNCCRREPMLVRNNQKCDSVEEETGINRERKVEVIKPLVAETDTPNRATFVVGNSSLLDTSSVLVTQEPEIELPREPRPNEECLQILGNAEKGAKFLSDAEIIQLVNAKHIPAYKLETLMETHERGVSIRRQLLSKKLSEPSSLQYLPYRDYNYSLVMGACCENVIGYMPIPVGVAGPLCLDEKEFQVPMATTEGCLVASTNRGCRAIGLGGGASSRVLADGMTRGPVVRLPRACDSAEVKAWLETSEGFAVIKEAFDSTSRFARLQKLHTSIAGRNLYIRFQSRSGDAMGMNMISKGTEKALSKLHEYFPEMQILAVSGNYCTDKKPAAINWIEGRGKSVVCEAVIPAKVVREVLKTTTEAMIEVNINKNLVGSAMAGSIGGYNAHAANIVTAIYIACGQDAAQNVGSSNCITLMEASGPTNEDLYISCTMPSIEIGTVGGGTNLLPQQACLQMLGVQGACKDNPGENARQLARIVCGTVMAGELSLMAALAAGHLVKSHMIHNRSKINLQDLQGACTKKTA

[19] = target: T1, 3-hydroxy-3-methylglutaryl-coenzyme A reductase; assay: In vitro inhibition of HMG-CoA reductase in solubilized rat liver.
Rattus norvegicus [20] = species on record: Rattus norvegicus; assay: Compound was tested for inhibition of microsomal lipid peroxidation and the potency relative to terbufucine was determined; type: functional
In short: (§4)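 Rat liver microsomes in 50 mM Tris-HCl pH 7.4 with 100 mM KCl and 6.0 mM MgCl2, final protein 0.4 mg/mL. Peroxidation was started with ADP (2 mM)/FeCl3 (10 μM) plus an NADPH-regenerating system. Incubation 30 min at 37 °C with shaking. Thiobarbituric acid reactive substances were read at 535 nm.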

Sus scrofa [21] = species on record: Sus scrofa; assay: In vitro inhibition of Cu2+ catalyzed LDL oxidation at 10e-5 M conc.; type: functional; in short: as §3
Rattus norvegicus [22] = species on record: Rattus norvegicus; assay: In vitro inhibition of microsomal lipid peroxidation at 10e-5 M conc.; type: functional; in short: as §4
Oryctolagus cuniculus [23] = assay: Tested in vivo for hypocholesterolemic activity by measuring its ability to decrease serum total cholesterol, after oral administration of 5 mg/kg body wt. per day in normolipidemic NZW rabbits; type: functional; in short: as §1
[24] = target: T3, 3-hydroxy-3-methylglutaryl-coenzyme A reductase (Homo sapiens) (UniProt P04035); assay: Inhibition of HMG-CoA reductase compared to mevinolin.; type: functional
T3 sequence (whole entry): T2 sequence (P04035 whole entry)
In short: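 Solubilized, partially purified rat liver HMG-CoA reductase. IC50 from four or five inhibitor concentrations. Relative potency compared IC50 with mevinolin (set to 100), corrected for molecular weight.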

SMILES: O=C1C[C@H](O)CC(COc2c(Cl)cc(Cl)cc2CC2CCCCC2)O1 (stereo not given in full)
Cholesterol (Rattus norvegicus [1]): 36.4%
Change (Oryctolagus cuniculus [2]): -11%
Relative potency (Rattus norvegicus [3]): 74

SMILES: CCOC(=O)C(C)(C)Oc1ccc(Cl)cc1 [CLOFIBRATE]
Change (Rattus norvegicus [4]): -19%
Change (Rattus norvegicus [5]): -40%
Change (Rattus norvegicus [6]): -29%
Change (Rattus norvegicus [7]): 15%
Change (Rattus norvegicus [8]): 8%

IC50 (Sus scrofa [14]): 0.5 µM
SMILES: CC(C)(Sc1cc(C(C)(C)C)c(O)c(C(C)(C)C)c1)Sc1cc(C(C)(C)C)c(O)c(C(C)(C)C)c1 [PROBUCOL]
Change (Rattus norvegicus [9]): 5%
Change (Rattus norvegicus [10]): 5%
Change (Rattus norvegicus [11]): -11%
Relative potency (Sus scrofa [12]): 22
Change (Rattus norvegicus [13]): -24%
Change (Rattus norvegicus [15]): 4%

IC50 [16]: 4.5 nM
SMILES: O=C(O)C[C@H](O)C[C@H](O)/C=C/c1c(Cl)cc(Cl)cc1-c1ccc(F)cc1

SMILES: CC(C)c1cc(C(C)(C)C)cc(-c2ccc(F)cc2)c1OCC1C[C@@H](O)CC(=O)O1 (stereo not given in full)
Cholesterol (Rattus norvegicus [1]): 95.7%
Relative potency (Rattus norvegicus [3]): 6
Change (Oryctolagus cuniculus [17]): -15%

SMILES: O=C1C[C@H](O)CC(COc2c(Cl)cc(Cl)cc2C(c2ccc(F)cc2)c2ccc(F)cc2)O1 (stereo not given in full)
Cholesterol (Rattus norvegicus [1]): 65.6%
Relative potency (Rattus norvegicus [3]): 40

SMILES: Cc1cc(Cl)cc(CCCOc2ccc(Cl)cc2)c1OCC1C[C@@H](O)CC(=O)O1 (stereo not given in full)
Cholesterol (Rattus norvegicus [1]): 25.2%
Change (Oryctolagus cuniculus [2]): -2%
Relative potency (Rattus norvegicus [3]): 87

IC50 [18]: 0.5 nM
IC50 [19]: 6 nM
IC50 (Sus scrofa [14]): > 10 µM
Relative potency [24]: 10000
SMILES: CC(C)c1cc(Sc2ccc(F)cc2)cc(-c2ccc(F)cc2)c1OCC(O)C[C@@H](O)CC(=O)[O-].[Na+] (stereo not given in full)
Relative potency (Rattus norvegicus [20]): < 0.1
Relative potency (Sus scrofa [12]): 0.1
inhibition at 10 µM (Sus scrofa [21]): 41%
inhibition (Rattus norvegicus [22]): < 10%
Change (Oryctolagus cuniculus [23]): -46%

IC50 [18]: 4.1 nM
IC50 (Sus scrofa [14]): 6 µM
Relative potency [24]: 1200
SMILES: CC(=O)[O-].CC(C)c1c(OC[C@@H](O)C[C@@H](O)CC(=O)[O-])c(C(C)C)c(C(C)C)c(O)c1-c1ccc(F)cc1.[Na+].[Na+]
Relative potency (Rattus norvegicus [20]): < 0.1
Relative potency (Sus scrofa [12]): 2
inhibition (Rattus norvegicus [22]): < 10%
Change (Oryctolagus cuniculus [23]): -12%
